What all share (type): functional
One test deals with Staphylococcus aureus. Kind of test: Minimum inhibitory concentration against Staphylococcus aureus. The method, boiled down: (§1)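 MIC by 2-fold broth dilution in peptone medium containing compound; bacteria grown in test tubes at 37 °C for 2 days. Strains: S. aureus NCTC 8530, B. subtilis IFO 3007, E. coli IFO 3545, P. vulgaris IFO 3851, P. aeruginosa IFO 3080.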
For a further test, the system named is Pseudomonas aeruginosa. Kind of test: Minimum inhibitory concentration against Pseudomonas aeruginosa. The essentials: as §1
The next test relates to Saccharomyces cerevisiae. The experiment in a line: Minimum inhibitory concentration against Saccharomyces cerevisiae. The method, boiled down: (§2)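 Strains: S. cerevisiae IFO 0203, S. pombe IFO 0342, C. utilis OUT 6020, R. rubra IFO 0001, A. niger ATCC 6275, P. chrysogenum IFO 4626, R. chinensis IFO 4768, M. mucedo IFO 7684.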
The subject of test [1] is Schizosaccharomyces pombe. The experiment in a line: Minimum inhibitory concentration against Schizosaccharomyces pombe. The method, boiled down:
as §2

A further test concerns Cyberlindnera jadinii. Kind of test: Minimum inhibitory concentration against Candida utilis. To be noted: Williopsis jadinii. The method, boiled down:
as §2

In a further test the test system is Escherichia coli. Kind of test: Minimum inhibitory concentration against Escherichia coli. The essentials:
as §1

Test [2] in a line: Minimum inhibitory concentration against Penicillium chrysogenum. The method, boiled down:
as §2

The next test deals with Proteus vulgaris. Kind of test: Minimum inhibitory concentration against Proteus vulgaris. The essentials:
as §1

Another test relates to Aspergillus niger. The experiment in a line: Minimum inhibitory concentration against Aspergillus niger. The method, boiled down:
as §2

The subject of another test is Rhodotorula mucilaginosa. Kind of test: Minimum inhibitory concentration against Rhodotorula rubra. The method, boiled down:
as §2

Test [3] has as its system Rhizopus microsporus var. chinensis. Kind of test: Minimum inhibitory concentration against Rhizopus chinensis. The method, boiled down:
as §2

A further test concerns Mucor mucedo. Kind of test: Minimum inhibitory concentration against Mucor mucedo. The method, boiled down:
as §2

For a further test, the system named is Bacillus subtilis. Kind of test: Minimum inhibitory concentration against Bacillus subtilis. The method, boiled down: as §1

In brackets after ≈: the same amount, converted by molar mass. Where only a bound is given, the exact number is not on record here.

In general, MIC refers to the lowest concentration found to suppress growth.

Turning to `O=C1c2cnccc2C(=O)c2c(O)cccc21`, the minimal inhibitory concentration (MIC) in the test with Staphylococcus aureus was 1.56 µg/mL (≈ 6.93 µM); with Pseudomonas aeruginosa, 3.13 µg/mL (≈ 13.9 µM); in the test with Saccharomyces cerevisiae, 3.13 µg/mL (≈ 13.9 µM); in [1], 0.2 µg/mL (≈ 0.888 µM); against Cyberlindnera jadinii it was 6.25 µg/mL (≈ 27.8 µM); in the test with Escherichia coli, more than 100 µg/mL. Moreover, the minimal inhibitory concentration (MIC) in test [2] came to 1.56 µg/mL (≈ 6.93 µM); with Proteus vulgaris, 25 µg/mL (≈ 111 µM); in the test on Aspergillus niger, 3.13 µg/mL (≈ 13.9 µM); against Rhodotorula mucilaginosa, 3.13 µg/mL (≈ 13.9 µM); in test [3], 6.25 µg/mL (≈ 27.8 µM); against Mucor mucedo it was 6.25 µg/mL (≈ 27.8 µM). In the test with Bacillus subtilis, this compound had an MIC of 3.13 µg/mL (≈ 13.9 µM).
As for `O=C1c2ccncc2C(=O)c2c(O)cccc21`, the minimum inhibitory concentration (MIC) in the test with Staphylococcus aureus is 1.56 µg/mL (≈ 6.93 µM); in the test on Pseudomonas aeruginosa, 3.13 µg/mL (≈ 13.9 µM); in the test on Saccharomyces cerevisiae it was 3.13 µg/mL (≈ 13.9 µM); in test [1], 0.78 µg/mL (≈ 3.46 µM); in the test on Cyberlindnera jadinii it was 12.5 µg/mL (≈ 55.5 µM); against Escherichia coli, more than 100 µg/mL. For the same compound, the minimum inhibitory concentration (MIC) came to 1.56 µg/mL (≈ 6.93 µM) in [2]; 25 µg/mL (≈ 111 µM) in the test on Proteus vulgaris; 3.13 µg/mL (≈ 13.9 µM) in the test with Aspergillus niger; 3.13 µg/mL (≈ 13.9 µM) with Rhodotorula mucilaginosa; 12.5 µg/mL (≈ 55.5 µM) in test [3]; 3.13 µg/mL (≈ 13.9 µM) in the test with Mucor mucedo. Besides, in the test with Bacillus subtilis, 3.13 µg/mL (≈ 13.9 µM) was the least that counted as inhibitory (MIC).
`O=C1c2cnccc2C(=O)c2sccc21`: the MIC is 1.56 µg/mL (≈ 7.25 µM) against Staphylococcus aureus; 1.56 µg/mL (≈ 7.25 µM) with Pseudomonas aeruginosa; 1.56 µg/mL (≈ 7.25 µM) in the test with Saccharomyces cerevisiae; 0.39 µg/mL (≈ 1.81 µM) in test [1]; 3.13 µg/mL (≈ 14.5 µM) in the test with Cyberlindnera jadinii; 100 µg/mL (≈ 465 µM) against Escherichia coli. Moreover, the MIC in test [2] was 0.78 µg/mL (≈ 3.62 µM); against Proteus vulgaris, 50 µg/mL (≈ 232 µM); with Aspergillus niger, 0.78 µg/mL (≈ 3.62 µM); in the test on Rhodotorula mucilaginosa it was 1.56 µg/mL (≈ 7.25 µM); in [3] it was 6.25 µg/mL (≈ 29 µM); with Mucor mucedo, 3.13 µg/mL (≈ 14.5 µM). Besides, the MIC against Bacillus subtilis stood at 6.25 µg/mL (≈ 29 µM).
For `O=C1c2ccccc2C(=O)c2cnccc21`, the minimal inhibitory concentration (MIC) against Staphylococcus aureus was 6.25 µg/mL (≈ 29.9 µM); in the test on Pseudomonas aeruginosa, 6.25 µg/mL (≈ 29.9 µM); against Saccharomyces cerevisiae, 12.5 µg/mL (≈ 59.8 µM); in test [1], 3.13 µg/mL (≈ 15 µM); against Cyberlindnera jadinii, 12.5 µg/mL (≈ 59.8 µM); against Escherichia coli it was more than 100 µg/mL. Besides, the minimal inhibitory concentration (MIC) amounted to 3.13 µg/mL (≈ 15 µM) in test [2]; 50 µg/mL (≈ 239 µM) with Proteus vulgaris; 12.5 µg/mL (≈ 59.8 µM) against Aspergillus niger; 6.25 µg/mL (≈ 29.9 µM) with Rhodotorula mucilaginosa; 12.5 µg/mL (≈ 59.8 µM) in test [3]; 6.25 µg/mL (≈ 29.9 µM) in the test with Mucor mucedo. In the test on Bacillus subtilis, inhibition of growth (MIC) required 3.13 µg/mL (≈ 15 µM).
As for `Cc1cnc2c(c1)C(=O)c1cccc(O)c1C2=O`, the MIC in the test on Staphylococcus aureus is 12.5 µg/mL (≈ 52.3 µM); in the test on Pseudomonas aeruginosa, 25 µg/mL (≈ 105 µM); against Saccharomyces cerevisiae, 100 µg/mL (≈ 418 µM); in test [1], 12.5 µg/mL (≈ 52.3 µM); with Cyberlindnera jadinii, 25 µg/mL (≈ 105 µM); in the test on Escherichia coli, more than 100 µg/mL. In addition, the minimum inhibitory concentration (MIC) in [2] is 25 µg/mL (≈ 105 µM); with Proteus vulgaris, 100 µg/mL (≈ 418 µM); against Aspergillus niger it was more than 100 µg/mL; against Rhodotorula mucilaginosa it was 50 µg/mL (≈ 209 µM); in test [3] it was more than 100 µg/mL; with Mucor mucedo, 25 µg/mL (≈ 105 µM). This compound also had a minimum inhibitory concentration (MIC) against Bacillus subtilis of 6.25 µg/mL (≈ 26.1 µM).
Take `Cc1ccnc2c1C(=O)c1c(O)ccc(O)c1C2=O`: the minimal inhibitory concentration (MIC) against Staphylococcus aureus is 12.5 µg/mL (≈ 49 µM); in the test with Pseudomonas aeruginosa, 12.5 µg/mL (≈ 49 µM); against Saccharomyces cerevisiae it was 12.5 µg/mL (≈ 49 µM); in test [1], 6.25 µg/mL (≈ 24.5 µM); in the test with Cyberlindnera jadinii, 12.5 µg/mL (≈ 49 µM); against Escherichia coli, more than 100 µg/mL. Further, the MIC was 6.25 µg/mL (≈ 24.5 µM) in [2]; 100 µg/mL (≈ 392 µM) against Proteus vulgaris; 50 µg/mL (≈ 196 µM) in the test with Aspergillus niger; 12.5 µg/mL (≈ 49 µM) in the test with Rhodotorula mucilaginosa; 12.5 µg/mL (≈ 49 µM) in [3]; 12.5 µg/mL (≈ 49 µM) in the test with Mucor mucedo. The compound also had an MIC against Bacillus subtilis of 6.25 µg/mL (≈ 24.5 µM).
For the compound `Cc1ccnc2c1-c1ccccc1C2=O`, the minimum inhibitory concentration (MIC) against Staphylococcus aureus is 100 µg/mL (≈ 512 µM); in the test on Pseudomonas aeruginosa it was 50 µg/mL (≈ 256 µM); against Saccharomyces cerevisiae it was more than 100 µg/mL; in test [1], 100 µg/mL (≈ 512 µM); against Cyberlindnera jadinii it was 100 µg/mL (≈ 512 µM); in the test on Escherichia coli, more than 100 µg/mL. Further, the MIC in test [2] is 50 µg/mL (≈ 256 µM); in the test on Proteus vulgaris it was 100 µg/mL (≈ 512 µM); against Aspergillus niger it was 100 µg/mL (≈ 512 µM); in the test with Rhodotorula mucilaginosa, 100 µg/mL (≈ 512 µM); in [3], more than 100 µg/mL; against Mucor mucedo, 100 µg/mL (≈ 512 µM). In the test on Bacillus subtilis, this compound registered a minimum inhibitory concentration (MIC) of 50 µg/mL (≈ 256 µM).
On to `Cc1ccnc2c1C(=O)c1cccc(O)c1C2=O`, for which the minimal inhibitory concentration (MIC) in the test with Staphylococcus aureus was 12.5 µg/mL (≈ 52.3 µM); with Pseudomonas aeruginosa, 25 µg/mL (≈ 105 µM); with Saccharomyces cerevisiae, 100 µg/mL (≈ 418 µM); in [1] it was 12.5 µg/mL (≈ 52.3 µM); with Cyberlindnera jadinii it was 50 µg/mL (≈ 209 µM); in the test with Escherichia coli it was more than 100 µg/mL. The MIC in test [2] was 25 µg/mL (≈ 105 µM); in the test on Proteus vulgaris, 50 µg/mL (≈ 209 µM); against Aspergillus niger it was more than 100 µg/mL; in the test on Rhodotorula mucilaginosa, 50 µg/mL (≈ 209 µM); in test [3] it was more than 100 µg/mL; in the test on Mucor mucedo, 50 µg/mL (≈ 209 µM). In the test on Bacillus subtilis, this compound gave an MIC of 12.5 µg/mL (≈ 52.3 µM).
`COc1cccc2c1C(=O)c1ccncc1C2=O`: the MIC is 12.5 µg/mL (≈ 52.3 µM) with Staphylococcus aureus; 6.25 µg/mL (≈ 26.1 µM) with Pseudomonas aeruginosa; 25 µg/mL (≈ 105 µM) in the test with Saccharomyces cerevisiae; 1.56 µg/mL (≈ 6.52 µM) in test [1]; 25 µg/mL (≈ 105 µM) in the test with Cyberlindnera jadinii; more than 100 µg/mL with Escherichia coli. Further, the minimum inhibitory concentration (MIC) in test [2] worked out at 12.5 µg/mL (≈ 52.3 µM); with Proteus vulgaris, 50 µg/mL (≈ 209 µM); with Aspergillus niger, 12.5 µg/mL (≈ 52.3 µM); against Rhodotorula mucilaginosa it was 12.5 µg/mL (≈ 52.3 µM); in test [3], 25 µg/mL (≈ 105 µM); in the test on Mucor mucedo, 12.5 µg/mL (≈ 52.3 µM). In the test with Bacillus subtilis, this compound yielded a minimum inhibitory concentration (MIC) of 6.25 µg/mL (≈ 26.1 µM).
Take `COc1cccc2c1C(=O)c1cnccc1C2=O`: the MIC was 12.5 µg/mL (≈ 52.3 µM) against Staphylococcus aureus; 6.25 µg/mL (≈ 26.1 µM) against Pseudomonas aeruginosa; 25 µg/mL (≈ 105 µM) with Saccharomyces cerevisiae; 3.13 µg/mL (≈ 13.1 µM) in test [1]; 25 µg/mL (≈ 105 µM) in the test on Cyberlindnera jadinii; more than 100 µg/mL with Escherichia coli. The minimal inhibitory concentration (MIC) in test [2] is 12.5 µg/mL (≈ 52.3 µM); in the test on Proteus vulgaris, 50 µg/mL (≈ 209 µM); with Aspergillus niger, 12.5 µg/mL (≈ 52.3 µM); against Rhodotorula mucilaginosa it was 6.25 µg/mL (≈ 26.1 µM); in test [3] it was 25 µg/mL (≈ 105 µM); in the test on Mucor mucedo, 25 µg/mL (≈ 105 µM). Besides, inhibition of growth against Bacillus subtilis (MIC) required 3.13 µg/mL (≈ 13.1 µM).
Regarding `Cc1ccnc2c1C(=O)c1ccccc1C2=O` [CLEISTOPHOLINE], the MIC in the test on Staphylococcus aureus was 25 µg/mL (≈ 112 µM); against Pseudomonas aeruginosa it was 50 µg/mL (≈ 224 µM); with Saccharomyces cerevisiae, 100 µg/mL (≈ 448 µM); in test [1] it was 25 µg/mL (≈ 112 µM); against Cyberlindnera jadinii it was 50 µg/mL (≈ 224 µM); with Escherichia coli, more than 100 µg/mL. Further, the MIC in test [2] is 50 µg/mL (≈ 224 µM); against Proteus vulgaris, 50 µg/mL (≈ 224 µM); against Aspergillus niger, 100 µg/mL (≈ 448 µM); against Rhodotorula mucilaginosa, 50 µg/mL (≈ 224 µM); in test [3], more than 100 µg/mL; in the test on Mucor mucedo, 50 µg/mL (≈ 224 µM). The MIC in the test with Bacillus subtilis is 25 µg/mL (≈ 112 µM).
On to `Cc1ccnc2c1C(=O)c1ccccc1-2` [ONYCHINE], for which the minimal inhibitory concentration (MIC) is more than 100 µg/mL against Staphylococcus aureus; 100 µg/mL (≈ 512 µM) against Pseudomonas aeruginosa; 100 µg/mL (≈ 512 µM) against Saccharomyces cerevisiae; 50 µg/mL (≈ 256 µM) in [1]; 100 µg/mL (≈ 512 µM) with Cyberlindnera jadinii; more than 100 µg/mL against Escherichia coli. Moreover, the MIC is 50 µg/mL (≈ 256 µM) in test [2]; 100 µg/mL (≈ 512 µM) against Proteus vulgaris; 100 µg/mL (≈ 512 µM) against Aspergillus niger; 100 µg/mL (≈ 512 µM) with Rhodotorula mucilaginosa; more than 100 µg/mL in [3]; more than 100 µg/mL with Mucor mucedo. This compound showed an MIC with Bacillus subtilis of 100 µg/mL (≈ 512 µM).
